Most compounds without a hit are left out; they make up all but 1.9% or so of the library.
Insulin prom up = MIN6 insulin promoter up-regulation. MIN6 insulin promoter-GFP reporter, high-content imaging; stronger effect = higher value. z-score at 5 µM. 0.3% of 190,000 active;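 active = z-score above 3 at 5 µM with at least 500 cells counted in the well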
MT stabilize HCS = microtubule stabilizers in HeLa cells; HeLa tubulin immunostaining HCS, 24 h; share of cells brighter than vehicle mean+2SD; % tubulin-high responders, % at 10 µM; 0.83% of 200,000 active;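 active = plate Z-score above 3 for both tubulin-high and condensed-nucleus cell shares, with cell loss under 80%, at 10 µM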;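 also: anti alpha tubulin signal scored within the nucleus-defined area of each cell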
bCat nuc transl = beta-catenin nuclear translocation modulation; 0.3% of 190,000 active; nuclear translocation activity, % at 5 µM; HeLa beta-catenin nuclear translocation, immunofluorescence imaging;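 active = nuclear translocation activity above 50% at 5 µM, with a well cell count of 50 or more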;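 also: per-cell ratio of nuclear to cytoplasmic median beta-catenin stain intensity; plate controls were DMSO negative control for no effect and GSK-3 inhibitor IX positive control for full effect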
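Test system: HeLa cells, endogenous beta-catenin; Compound: single 5 µM dose plus 0.02–20 µM confirmation series; Times: compound exposure 24 h at 37°C; Signal: fluorescence imaging of beta-catenin antibody stain plus DAPI; Read-out: % activation, nuclear-to-cytoplasmic median beta-catenin signal ratio per cell.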
Autophagy HCS = modulators of autophagy; MEF GFP-LC3 puncta imaging; test concentration mostly 10 µM; calls only at 10 µM (by protocol); 0.98% of 190,000 active;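 active = percentage of spot-positive cells more than 3 SD above its plate mean, without a fluorescence outlier flag or 80% toxicity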;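 also: spot-positive cell cutoff set from DMSO-treated cells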
* marks the source's active call; other numbers are inactive results.

How did Cc1nn(-c2ccccc2)c(-c2ccccc2[N+](=O)[O-])c1C(=O)O do in these assays?
Insulin prom up: -0.24; bCat nuc transl: -1

Results for CCCCSc1ccc(NC(=O)c2cccnc2)cc1 ?
Insulin prom up: 0.05; MT stabilize HCS: 2; bCat nuc transl: 0; Autophagy HCS: inactive

Results for CN(c1ccccc1)P(=O)(N(C)c1ccccc1)N(C)c1ccccc1 ?
Insulin prom up: -1.2; MT stabilize HCS: 2; bCat nuc transl: -1; Autophagy HCS: inactive

Results for CC1CCc2c(sc3nn[nH]c(=O)c23)C1 (stereo not drawn) ?
Insulin prom up: 4.2*; MT stabilize HCS: 4; Autophagy HCS: inactive

Results for Cc1cc(C)n(-c2nc(-c3ccccc3)cs2)n1 ?
Insulin prom up: -0.19; MT stabilize HCS: 2; bCat nuc transl: -2; Autophagy HCS: inactive

Results for CCOc1ccc(NC(=O)c2ccc(CC)s2)c([N+](=O)[O-])c1 ?
Insulin prom up: -0.11; MT stabilize HCS: 2; bCat nuc transl: 0; Autophagy HCS: inactive

Results for Cc1cnc(CN2CCCC(C(=O)c3ccc4c5c(cccc35)CC4)C2)[nH]1 (stereo not drawn) ?
Insulin prom up: -0.24; MT stabilize HCS: 2; bCat nuc transl: 0; Autophagy HCS: active

Results for CCCOc1cc(N(CC)CC)ccc1/C=C(/C#N)c1nc2ccc(C)cc2[nH]1 ?
MT stabilize HCS: 2; bCat nuc transl: -1; Autophagy HCS: active

What do the screens show for `N#Cc1cc2ccccc2nc1SCC(=O)Nc1ccc(S(=O)(=O)N2CCCC2)cc1`?
Insulin prom up: -0.34; MT stabilize HCS: 3; bCat nuc transl: -8; Autophagy HCS: inactive

What do the screens show for `Cc1ccc(-n2nnnc2SCc2nc3sc(C)c(C)c3c(=O)[nH]2)cc1`?
Insulin prom up: 1.1; MT stabilize HCS: 2; bCat nuc transl: 3; Autophagy HCS: active

What do the screens show for `Cc1c(NC(=O)C(C)n2cc([N+](=O)[O-])cn2)c(=O)n(-c2ccccc2)n1C` (stereo not drawn)?
Insulin prom up: -0.1; MT stabilize HCS: 3; bCat nuc transl: -3; Autophagy HCS: inactive

Results for O=C(NCCO)/C(=C/c1ccc2c(c1)OCO2)NC(=O)c1ccc(Br)cc1 ?
Insulin prom up: 0.2; MT stabilize HCS: 3; bCat nuc transl: 0; Autophagy HCS: active

What do the screens show for `COc1cccc(C2CC(c3c(Cl)cccc3Cl)n3nc(N)nc3N2)c1` (stereo not drawn)?
Insulin prom up: -0.65; MT stabilize HCS: 5; bCat nuc transl: -1

What do the screens show for `COc1ccccc1[C@@H]1C(c2cccc(C)c2)=NN(c2ccccc2)[C@H]1C(=O)N1CCOC1=O`?
Insulin prom up: 0.35; MT stabilize HCS: 3; Autophagy HCS: inactive

Results for CCC(CC)c1nc(C#N)c(NCc2ccccc2)o1 ?
Insulin prom up: -0.23; MT stabilize HCS: 15*; bCat nuc transl: 4; Autophagy HCS: inactive

What do the screens show for `C=C(C)Cn1c(=O)c(NC(=O)c2ccccc2)c2n(c1=S)CCC2`?
Insulin prom up: -0.54; MT stabilize HCS: 1; bCat nuc transl: -1; Autophagy HCS: inactive

How did O=C(CSCc1ccc(Cl)cc1)Nc1ccc(-c2nnc(-c3ccccc3)o2)cc1 do in these assays?
Insulin prom up: -0.32; MT stabilize HCS: 6; bCat nuc transl: 2; Autophagy HCS: active

Results for COc1cccc(C2=CC(c3ccc(N(C)C)cc3)n3nnnc3N2)c1 (stereo not drawn) ?
Insulin prom up: 0.02; MT stabilize HCS: 42*; bCat nuc transl: -4; Autophagy HCS: inactive

Results for CCOc1cccc2cc(-c3csc(NC(=O)CCC(=O)N4CCC(C)CC4)n3)c(=O)oc12 ?
Insulin prom up: -0.37; MT stabilize HCS: 6; Autophagy HCS: active

How did O=[N+]([O-])c1cccc(-c2ccc(/C=N/NC(=S)Nc3ccccc3)o2)c1 do in these assays?
Insulin prom up: 0.5; MT stabilize HCS: 3; bCat nuc transl: -2; Autophagy HCS: active

Results for COCC1CCCN(Cc2nc(C(c3ccccc3)c3ccccc3)no2)C1 (stereo not drawn) ?
Insulin prom up: 0.12; MT stabilize HCS: 3; bCat nuc transl: -2; Autophagy HCS: active

How did COCCCN1C(=O)c2[nH]nc(-c3ccccc3O)c2C1c1cccc(Cl)c1 (stereo not drawn) do in these assays?
MT stabilize HCS: 36*; bCat nuc transl: -4; Autophagy HCS: active

What do the screens show for `O=C(N/N=C/c1c[nH]c2ccccc12)c1cc(-c2cccc3ccccc23)n[nH]1`?
Insulin prom up: 0.24; MT stabilize HCS: 27*; bCat nuc transl: 42; Autophagy HCS: inactive

What do the screens show for `Cc1c(C(=O)OCCOC(C)C)[nH]c2c1C(=O)CC(c1ccco1)C2` (stereo not drawn)?
MT stabilize HCS: 6; bCat nuc transl: 118*; Autophagy HCS: inactive

How did CCOC(=O)c1[nH]c(C)c(C(=O)Nc2ccccc2F)c1C do in these assays?
Insulin prom up: -0.15; MT stabilize HCS: 34*; bCat nuc transl: 0; Autophagy HCS: active
